Measured values from paper PMC8451076 (International Journal of Nanomedicine, 2021).
Counter-ions that a name gives are not always drawn. Like-named read-outs stand apart in the source and are kept apart here. Values belong to the compound of their own block, whether it stands above or below them.

How the values were obtained:
[1] = Solubility of BBR in supersaturated aqueous solutions; type: physicochemical; settings: water, thermodynamic from solid
In short: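 Supersaturated aqueous preparations, each at 10 mg/mL BBR, were sonicated 1 h and centrifuged at 16,000 rpm for 10 min. BBR in the supernatant was quantified by LC-MS. n = 6.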

[2] = type: physicochemical
In short: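 Test material containing 10 mg BBR was enclosed in a blank capsule and run in a rotating-basket tester at 50 rpm and 37 ± 0.5°C. Medium was 900 mL HCl buffer (2.0 g NaCl, pH 1.2; sampled 5–90 min) or 0.2 M sodium phosphate (pH 6.8; sampled 2.5 min–6 h). Samples were 0.22-μm filtered and centrifuged, then BBR was quantified by LC-MS. n = 6.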

[3] = Transportation of BBR across MDCK-MDR1 cell monolayer; type: in vitro ADME, canine; settings: dog
In short: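 MDCK-MDR1 cells were grown in DMEM/10% FBS/15 mM HEPES and seeded on polycarbonate Transwells (2×10^5 cells/mL) until TEER exceeded 500 Ω·cm2. Cells were equilibrated 20 min in HBSS (pH 7.2). BBR (final 10 μg/mL) was added apical or basolateral, and both sides were sampled after 2 or 4 h for LC-MS/MS. Papp = ΔQ/(Δt·A·C0), with A 0.33 cm2.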

[4] = Metabolism stability of BBR in intestinal S9; type: in vitro ADME; settings: mouse, intestinal S9, pH 7.4
In short: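 Mouse intestinal S9 (2 mg/mL) plus test material (BBR final 10 μg/mL) in 50 mM Tris-HCl pH 7.4 was preincubated 5 min at 37°C, then started with NADPH (1 mg/mL). After 0.5 or 1 h, reactions were stopped with equal-volume chilled methanol containing carbamazepine internal standard and centrifuged. Residual BBR and demethylberberine were measured by LC-MS/MS.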

[5] = cited from earlier work; for oral bioavailability: purified constituents of TCMs
[6] = tested on: Caco-2 cells; assay: Uptake of BBR in Caco-2 cells with endocytosis inhibitors; type: cell-based, human; settings: Nnps containing 10 μg/mL BBR, 4 h, indomethacin 100 μg/mL, chlorpromazine 10 μg/mL, cytochalasin D 5 μM

solubility at 1 h [1]: ~3700 µg/mL
dissolution rate of BBR ([2]; artificial gastric juice (pH 1.2), 15 min): 7.5%
dissolution rate of BBR ([2]; artificial gastric juice (pH 1.2), end point): 35.3%
dissolution rate of BBR ([2]; artificial intestinal juice (pH 6.8), 15 min): 1.8%
dissolution rate of BBR ([2]; artificial intestinal juice (pH 6.8), end point 6 h): 60.9%
Papp at 10 μg/mL [3]: < 1 ×10⁻⁶ cm/s
half-life at 10 μg/mL [4]: 149 min
SMILES: COc1ccc2cc3[n+](cc2c1OC)CCc1cc2c(cc1-3)OCO2 [BBR, berberine hydrochloride]
bioavailability of oral BBR ([5]; oral): 0.36%
fraction of BBR excreted directly with feces after oral administration ([5]; oral): approximately 56%
intestinal elimination of the oral dose ([5]; oral): 43.5%
oral bioavailability [5]: less than 5%

SMILES: CN(C)CCCN1c2ccccc2Sc2ccc(Cl)cc21 [Chlorpromazine, chlorpromazine]
effect of endocytosis inhibitor on uptake of BBR carried by the Nnps [6]: promoted the uptake

SMILES: COc1ccc2c(c1)c(CC(=O)O)c(C)n2C(=O)c1ccc(Cl)cc1 [Indomethacin, indomethacin]
effect of endocytosis inhibitor on uptake of BBR carried by the Nnps [6]: significantly reduced

SMILES: CC(C)=CCC[C@](C)(O[C@@H]1O[C@H](CO[C@@H]2OC[C@H](O)[C@H](O)[C@H]2O)[C@@H](O)[C@H](O)[C@H]1O)[C@H]1CC[C@]2(C)[C@@H]1[C@H](O)C[C@@H]1[C@@]3(C)CC[C@H](O[C@@H]4O[C@H](CO)[C@@H](O)[C@H](O)[C@H]4O[C@@H]4O[C@H](CO)[C@@H](O)[C@H](O)[C@H]4O)C(C)(C)[C@@H]3CC[C@]12C [Rb2, ginsenoside Rb2]
oral bioavailability [5]: less than 5%

SMILES: CC(C)=CCC[C@](C)(O[C@@H]1O[C@H](CO[C@@H]2OC[C@@H](O)[C@H](O)[C@H]2O)[C@@H](O)[C@H](O)[C@H]1O)[C@H]1CC[C@]2(C)[C@@H]1[C@H](O)C[C@@H]1[C@@]3(C)CC[C@H](O[C@@H]4O[C@H](CO)[C@@H](O)[C@H](O)[C@H]4O[C@@H]4O[C@H](CO)[C@@H](O)[C@H](O)[C@H]4O)C(C)(C)[C@@H]3CC[C@]12C [Rb3, ginsenoside Rb3]
oral bioavailability [5]: less than 5%

SMILES: CC(C)(O)[C@@H]1CC[C@](C)([C@H]2[C@@H](O)C[C@@]3(C)[C@@H]4C[C@H](O[C@@H]5O[C@H](CO)[C@@H](O)[C@H](O)[C@H]5O)[C@H]5C(C)(C)[C@@H](O[C@@H]6OC[C@@H](O)[C@H](O)[C@H]6O)CC[C@@]56C[C@@]46CC[C@]23C)O1 [astragaloside IV]
oral bioavailability [5]: less than 5%

SMILES: O=C(O)[C@H]1O[C@@H](Oc2cc3oc(-c4ccccc4)cc(=O)c3c(O)c2O)[C@H](O)[C@@H](O)[C@@H]1O [baicalin]
oral bioavailability [5]: less than 5%

SMILES: COc1cc(/C=C/C(=O)CC(=O)/C=C/c2ccc(O)c(OC)c2)ccc1O [curcumin]
oral bioavailability [5]: less than 5%

SMILES: C=C1[C@@H](C)[C@H]2[C@H](Cc3ccccc3)NC(=O)[C@]23[C@H](OC(C)=O)/C=C/[C@@](C)(O)C(=O)[C@@H](C)C/C=C/[C@H]3[C@@H]1O [cytochalasin D]
effect of endocytosis inhibitor on uptake of BBR carried by the Nnps [6]: promoted the uptake

SMILES: CC(C)=CCC[C@](C)(O[C@@H]1O[C@H](CO[C@@H]2O[C@H](CO)[C@@H](O)[C@H](O)[C@H]2O)[C@@H](O)[C@H](O)[C@H]1O)[C@H]1CC[C@]2(C)[C@@H]1[C@H](O)C[C@@H]1[C@@]3(C)CC[C@H](O[C@@H]4O[C@H](CO)[C@@H](O)[C@H](O)[C@H]4O[C@@H]4O[C@H](CO)[C@@H](O)[C@H](O)[C@H]4O)C(C)(C)[C@@H]3CC[C@]12C [ginsenoside Rb1]
oral bioavailability [5]: less than 5%

SMILES: CC1(C)[C@@H](O[C@H]2O[C@H](C(=O)O)[C@@H](O)[C@H](O)[C@H]2O[C@@H]2O[C@H](C(=O)O)[C@@H](O)[C@H](O)[C@H]2O)CC[C@]2(C)[C@H]3C(=O)C=C4[C@@H]5C[C@@](C)(C(=O)O)CC[C@]5(C)CC[C@@]4(C)[C@]3(C)CC[C@@H]12 [glycyrrhizin]
oral bioavailability [5]: less than 5%

SMILES: Cc1coc2c1C(=O)C(=O)c1c-2ccc2c1CCCC2(C)C [tanshinone IIA]
oral bioavailability [5]: less than 5%
